As usually defined, the Papp A→B is the apparent permeability from the apical to the basolateral side of a cell layer. A word on the IC50: it is the concentration at which inhibition is half-maximal. The Cmax is the highest concentration seen after dosing. In general, Tmax refers to the time from dosing to the highest level. A word on the bioavailability: it is dose-corrected exposure relative to a reference, in per cent. What is called Kp is tissue or fluid exposure divided by exposure in the circulation.

Structures are written as SMILES. Bounds are passed on as bounds.

The target in data set [1] is T1, Multidrug and toxin extrusion protein 1 (Homo sapiens, UniProt Q96FL8).
T1 sequence (Q96FL8 whole entry): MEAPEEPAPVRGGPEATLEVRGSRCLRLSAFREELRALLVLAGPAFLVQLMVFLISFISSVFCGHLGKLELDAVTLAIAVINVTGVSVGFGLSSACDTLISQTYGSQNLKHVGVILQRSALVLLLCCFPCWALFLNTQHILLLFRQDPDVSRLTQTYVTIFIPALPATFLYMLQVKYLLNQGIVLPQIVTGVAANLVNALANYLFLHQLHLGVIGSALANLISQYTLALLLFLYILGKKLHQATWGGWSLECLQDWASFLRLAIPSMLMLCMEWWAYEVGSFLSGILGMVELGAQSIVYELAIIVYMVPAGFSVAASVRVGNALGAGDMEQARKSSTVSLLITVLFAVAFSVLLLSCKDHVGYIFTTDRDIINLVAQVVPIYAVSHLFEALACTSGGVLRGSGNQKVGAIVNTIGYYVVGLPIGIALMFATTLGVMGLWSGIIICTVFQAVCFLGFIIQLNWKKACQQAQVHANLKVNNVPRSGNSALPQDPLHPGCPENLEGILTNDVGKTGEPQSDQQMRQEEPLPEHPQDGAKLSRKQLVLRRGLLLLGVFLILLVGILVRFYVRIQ
In words: Inhibition of human MATE1 assessed as reduction in intracellular probe substrate accumulation upto 100 uM by microplate scintillation counter analysis relative to control. Type of data set: cell-based. In outline:
(§1)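 Cellular uptake-inhibition assays used Chinese hamster ovary, HEK293 or MDCKII cells stably expressing the respective human SLC transporter, run alongside the corresponding control cells. Inhibitor was tested at concentrations up to 100 μM.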

The nature of data set [2]: Apparent permeability from apical to basolateral side in MDCK-II cells after 120 mins by LC-MS/MS analysis. Type of data set: ADME, cell-based, Canis lupus familiaris. As to conditions: dog.
In data set [3] the target is T2, Multidrug and toxin extrusion protein 2 (Homo sapiens, UniProt Q86VL8).
T2 sequence (Q86VL8 whole entry): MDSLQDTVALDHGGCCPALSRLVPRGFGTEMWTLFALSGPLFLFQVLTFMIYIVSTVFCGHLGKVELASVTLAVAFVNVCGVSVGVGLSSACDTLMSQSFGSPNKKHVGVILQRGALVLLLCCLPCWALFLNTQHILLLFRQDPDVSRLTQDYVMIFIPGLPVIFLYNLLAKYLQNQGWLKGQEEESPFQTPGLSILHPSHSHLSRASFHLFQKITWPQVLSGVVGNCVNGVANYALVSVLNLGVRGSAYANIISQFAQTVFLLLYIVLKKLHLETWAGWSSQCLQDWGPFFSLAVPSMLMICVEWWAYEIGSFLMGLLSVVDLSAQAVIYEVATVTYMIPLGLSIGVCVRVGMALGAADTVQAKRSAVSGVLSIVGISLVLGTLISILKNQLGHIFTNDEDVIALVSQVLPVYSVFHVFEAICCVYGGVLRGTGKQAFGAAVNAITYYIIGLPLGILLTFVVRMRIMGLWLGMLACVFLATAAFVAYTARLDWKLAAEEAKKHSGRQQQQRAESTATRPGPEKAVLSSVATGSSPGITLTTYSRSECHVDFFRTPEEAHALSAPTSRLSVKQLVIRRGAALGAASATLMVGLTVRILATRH
In words: Inhibition of human MATE2K assessed as reduction in intracellular probe substrate accumulation upto 100 uM by microplate scintillation counter analysis relative to control. It is filed as cell-based. The gist of the method: as §1

Data set [4] concerns the target ATP-dependent translocase ABCB1 (Homo sapiens, UniProt P08183). Put plainly: Inhibition of P-gp in human Caco-2 cells assessed as reduction in paclitaxel efflux pre-incubated for 30 mins and measured after 120 mins by LC-MS/MS analysis. Type of data set: cell-based. In outline:
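Bidirectional paclitaxel transport across Caco-2 monolayers with coadministered inhibitor. Apparent permeability was measured apical-to-basal (absorption) and basal-to-apical (efflux). IC50 was derived from these permeability data.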
(In general: Caco-2 monolayers are a common model of the intestinal barrier.)

The target in another data set is Cytochrome P450 3A5 (Homo sapiens, UniProt P20815). In words: Drug metabolism assessed as human CYP3A5-mediated metabolism. Type of data set: ADME. As to conditions: recombinant enzyme.
The nature of data set [5]: Toxicity in Sprague-Dawley rat at 200 mg/kg, po administered as repeated dose and measured upto 13 weeks. As to conditions: in vivo, 2184 h. It is filed as organism-based.
Data set [6] is described as follows: Toxicity in Sprague-Dawley rat assessed as histiocytosis in lymph nodes at 10 to 50 mg/kg, po and measured after 4 to 13 weeks. It is filed as organism-based, Lymph node. As to conditions: in vivo, dose lower 10 mg/kg, time lower 4 weeks, dose upper 50 mg/kg, time upper 13 weeks.
The nature of data set [7]: Cmax in human upto 360 mg, po administered as repeated dose for 5 consecutive days. It is filed as ADME, organism-based. Also noted: route oral, dose <=360. As to conditions: in vivo.
Data set [8] is described as follows: Tmax in Sprague-Dawley rat at 10 mg/kg, po measured upto 48 hrs by LC-MS/MS analysis. As to conditions: in vivo.
A short description of data set [9]: Tmax in Sprague-Dawley rat at 20 mg/kg, po measured upto 24 hrs in presence of 10 mg/kg encequidar by LC-MS/MS analysis. It is filed as ADME, organism-based. Conditions: in vivo.
The nature of data set [10]: Oral bioavailability in Sprague-Dawley rat at 20 mg/kg measured upto 24 hrs by LC-MS/MS analysis. It is filed as ADME, organism-based. As to conditions: in vivo.
A short description of data set [11]: Ratio of drug concentration in BALB/c mouse large intestine to plasma at 20 mg/kg, po measured upto 24 hrs in presence of 10 mg/kg encequidar by LC-MS/MS analysis. Type of data set: ADME, organism-based.
The nature of data set [12]: Ratio of drug concentration in BALB/c mouse lung to plasma at 20 mg/kg, po measured upto 24 hrs in presence of 10 mg/kg encequidar by LC-MS/MS analysis. It is filed as ADME, organism-based.
Data set [13] is described as follows: Drug excretion in dog bile at 6 mg/kg, po in presence of 3 mg/kg encequidar. It is filed as ADME, organism-based, Canis lupus familiaris. As to conditions: in vivo.
A further data set has as its system MDA-MB-231. In words: Antitumor activity against human MDA-MB-231 cells xenografted in athymic nude mouse assessed as reduction in median number of days for tumor to reach two tumor mass doubling at 18 mg/kg, iv administered every other day for 4 doses and monitored for 70 to 82 days (reference value: 13.1 day). As to conditions: time 70-82 day. It is filed as functional. (Xenograft models place foreign cells or tissue in a host animal.)

Data set [14] is described as follows: Toxicity in athymic nude mouse xenografted with human MDA-MB-231 cells assessed as reduction in body weight at 30 mg/kg, po administered every other day for 4 doses in presence of 12 mg/kg encequidar and monitored for 70 to 82 days. It is filed as organism-based. Details: scale not given: the % may be the effect or the level left. As to conditions: in vivo, time 70-82 day. In outline: (§2)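 Female athymic NCr-nu mice (n = 10/group) bearing subcutaneous MDA-MB-231 xenografts were treated from day 8. […] Individual body weights were monitored for 82 days after implantation.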

Data set [15] in a line: Toxicity in athymic nude mouse xenografted with human MDA-MB-231 cells assessed as reduction in body weight at 20 mg/kg, po administered every other day for 4 doses in presence of 8 mg/kg encequidar and monitored for 70 to 82 days. It is filed as organism-based. As to conditions: in vivo, time 70-82 day. In outline:
as §2

Data set [16] in a line: Toxicity in athymic nude mouse xenografted with human NCI-H460 cells assessed as mortality at 18 to 24 mg/kg, iv administered every other day for 4 doses monitored for 48 days. As to conditions: in vivo, 1152 h, dose 18-24 mg/kg, time 48 day. Type of data set: organism-based. The gist of the method: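 Female athymic NCr-nu mice carried subcutaneous NCI-H460 human lung tumor xenografts. Paclitaxel was given IV at 18 or 24 mg/kg every other day for four doses. Animals were followed for 48 days after tumor implantation, with individual body weights and mortality recorded alongside tumor weights.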

Chain of ATP-dependent translocase ABCB1 (P08183 whole entry): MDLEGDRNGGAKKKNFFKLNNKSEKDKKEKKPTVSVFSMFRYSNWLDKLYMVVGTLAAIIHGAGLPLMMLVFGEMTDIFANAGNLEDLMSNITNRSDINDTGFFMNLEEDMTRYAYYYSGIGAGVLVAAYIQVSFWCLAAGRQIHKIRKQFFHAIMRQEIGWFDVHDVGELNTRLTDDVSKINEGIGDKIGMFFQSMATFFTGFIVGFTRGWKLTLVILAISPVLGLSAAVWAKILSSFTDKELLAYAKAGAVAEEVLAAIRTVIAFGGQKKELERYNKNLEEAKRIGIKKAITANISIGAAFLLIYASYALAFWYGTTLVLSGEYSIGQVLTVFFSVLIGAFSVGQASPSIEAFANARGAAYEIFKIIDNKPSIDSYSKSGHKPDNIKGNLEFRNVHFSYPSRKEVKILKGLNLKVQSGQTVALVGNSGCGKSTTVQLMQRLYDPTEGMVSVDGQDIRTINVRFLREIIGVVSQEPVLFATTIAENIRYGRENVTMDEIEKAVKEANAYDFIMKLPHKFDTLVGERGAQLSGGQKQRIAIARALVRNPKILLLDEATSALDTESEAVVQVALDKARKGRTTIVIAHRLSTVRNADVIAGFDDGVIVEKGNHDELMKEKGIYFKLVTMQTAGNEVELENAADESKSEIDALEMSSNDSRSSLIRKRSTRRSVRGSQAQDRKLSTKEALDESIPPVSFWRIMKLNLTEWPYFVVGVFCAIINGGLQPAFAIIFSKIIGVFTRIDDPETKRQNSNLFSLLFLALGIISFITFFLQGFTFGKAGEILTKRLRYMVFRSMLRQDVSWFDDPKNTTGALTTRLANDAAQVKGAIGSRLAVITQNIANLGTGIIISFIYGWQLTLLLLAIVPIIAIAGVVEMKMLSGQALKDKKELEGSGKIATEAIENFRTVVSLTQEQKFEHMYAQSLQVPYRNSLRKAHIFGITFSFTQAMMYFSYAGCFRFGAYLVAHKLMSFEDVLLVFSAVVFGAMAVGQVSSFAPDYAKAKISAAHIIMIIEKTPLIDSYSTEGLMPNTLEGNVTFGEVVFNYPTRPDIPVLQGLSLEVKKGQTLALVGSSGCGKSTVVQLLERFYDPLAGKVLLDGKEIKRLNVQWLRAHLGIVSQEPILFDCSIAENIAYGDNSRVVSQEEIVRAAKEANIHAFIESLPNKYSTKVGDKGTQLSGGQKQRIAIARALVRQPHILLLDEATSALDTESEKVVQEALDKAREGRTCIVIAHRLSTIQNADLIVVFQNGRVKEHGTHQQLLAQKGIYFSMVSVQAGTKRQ
Chain of Cytochrome P450 3A5 (P20815 whole entry): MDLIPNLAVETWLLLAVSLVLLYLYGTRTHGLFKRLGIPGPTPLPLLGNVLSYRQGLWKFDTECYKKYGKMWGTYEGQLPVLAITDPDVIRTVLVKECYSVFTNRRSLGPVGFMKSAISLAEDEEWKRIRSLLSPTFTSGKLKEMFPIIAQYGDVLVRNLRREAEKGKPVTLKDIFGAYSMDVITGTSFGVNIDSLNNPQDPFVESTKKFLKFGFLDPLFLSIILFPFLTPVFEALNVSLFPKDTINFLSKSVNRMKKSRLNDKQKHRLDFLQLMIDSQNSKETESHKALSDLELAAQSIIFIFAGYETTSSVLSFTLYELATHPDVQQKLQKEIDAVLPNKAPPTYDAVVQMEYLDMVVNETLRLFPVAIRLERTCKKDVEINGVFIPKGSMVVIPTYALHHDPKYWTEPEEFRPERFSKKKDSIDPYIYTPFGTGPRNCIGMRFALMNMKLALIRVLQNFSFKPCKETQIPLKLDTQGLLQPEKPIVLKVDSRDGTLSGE

As for `COc1cc2c(cc1OC)CN(CCc1ccc(-n3nnc(-c4cc(OC)c(OC)cc4NC(=O)c4cc(=O)c5ccccc5o4)n3)cc1)CC2`, the “inhibition (INH)” value in data set [1] and in data set [3] was below 50% throughout. Also, the Papp A→B at 2 h in [2] is 0.002 ×10⁻⁶ cm/s. In data set [4], the concentration for half-maximal inhibition (IC50) stood at 0.053 µM. In addition, the Drug metabolism result on Cytochrome P450 3A5 is reported as “Metabolite_Detected”. In addition, the Activity result in [5] was “Non-Toxic”; in data set [6], “Toxic”. This molecule displayed a peak concentration (Cmax) in data set [7] of 22.5 ng/mL. Further, in [8], the time to peak (Tmax) came to 8 h.

As for `CC(=O)O[C@H]1C(=O)[C@@]2(C)[C@H]([C@H](OC(=O)c3ccccc3)[C@]3(O)C[C@H](OC(=O)[C@H](O)[C@@H](NC(=O)c4ccccc4)c4ccccc4)C(C)=C1C3(C)C)[C@]1(OC(C)=O)CO[C@@H]1C[C@@H]2O` [PACLITAXEL], in [9], the time of peak concentration (Tmax) was 1 h. The bioavailability in data set [10] is 3.4%. In addition, the Kp at 24 h in data set [11] and in data set [12] was above 1 throughout. For the same molecule, in data set [13], the Drug excretion entry is “Metabolite_Detected”. In addition, in the data set with MDA-MB-231, the Time was above 69 days. Besides, the Activity was 5% in data set [14], “Non-Toxic” in data set [15] and “Non-Toxic” in [16].
